Converted amounts (≈) assume the structure as drawn.
Legend:
[1] = Efflux ratio in human Caco2 cells incubated for 1 hr at 37 degC by HPLC-MS/MS method; type: ADME, cell-based; settings: Caco-2
[2] = Solubility in simulated intestinal fluid at pH 7.6 by HPLC method; type: physicochemical
Procedure, shortened: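 Simulated intestinal fluid medium; each analogue 200 μM final in 2% DMSO, shaken 24 h at room temperature, then HPLC with photodiode array read at 230 nm; duplicate, means given.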

[3] = Metabolic stability in human liver microsomes assessed as parent compound remaining at 1 uM incubated for 1 hr by HPLC-MS/MS method; type: ADME, Microsome; settings: read-out: Stability
Procedure, shortened: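 Pooled mixed-gender human liver microsomes (0.3 mg/mL protein), 1 μM compound with NADP-regenerating system in phosphate buffer pH 7.4, 1 h at 37 °C; parent measured at start and end by HPLC-MS/MS; duplicate means.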

[4] = test system: Mycobacterium tuberculosis; experiment: Antitubercular activity against Mycobacterium tuberculosis H37Rv incubated at 37 degC for 7 days by microplate alamar blue assay; type: functional; settings: Mycobacterium tuberculosis, H37Rv, 168 h
Procedure, shortened: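 Mtb H37Rv was grown in 7H9 broth with glycerol, Casitone, 10% OADC and 0.05% Tween 80 to OD600 0.4. Compounds were 2-fold serially diluted from DMSO stocks in 7H9, and wells were inoculated at 2 × 10⁵ CFU/mL. After 7 days at 37 °C, Alamar Blue was added and read after a further 24 h. MIC was the lowest concentration preventing the blue-to-pink change.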

[5] = Cmax in Sprague-Dawley rat at 20 mg/kg, po; type: ADME, organism-based; set-up: dose 20 mg/kg, route oral; settings: in vivo
[6] = Volume of distribution in Sprague-Dawley rat at 5 mg/kg, iv; type: ADME, organism-based; set-up: dose 5 mg/kg, route intravenous; settings: in vivo
Procedure, shortened: (§1)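 Male Sprague-Dawley rats (n = 3), single 5 mg/kg iv dose as solution in PEG300/DMSO 50:50; plasma sampled 0.083–24 h, LC-MS bioanalysis; noncompartmental analysis, means.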

[7] = Aqueous solubility in PBS buffer at pH 7.4 by HPLC method; type: physicochemical; settings: PBS buffer, read-out: solubility
Procedure, shortened: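 Compound at 200 μM final in 2% DMSO in PBS pH 7.4, shaken 24 h at room temperature; quantified by HPLC with photodiode array detection at 230 nm; duplicate, mean reported.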

[8] = Tmax in Sprague-Dawley rat at 20 mg/kg, po; type: ADME, organism-based; set-up: dose 20 mg/kg, route oral; settings: in vivo
[9] = Protein binding in human plasma at 10 uM incubated for 8 hrs at 37 degC by equilibrium dialysis method; type: ADME, cell-free; settings: read-out: PPB (converted)
Procedure, shortened: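 Equilibrium dialysis: 10 μM compound in 1% DMSO in human plasma vs 0.05 M phosphate buffer pH 7.5 across 12–14 K cutoff membrane, at least 8 h at 37 °C; HPLC-photodiode detection at 230 nm; duplicate means.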

[10] = Solubility in simulated gastric fluid at pH 1.5 by HPLC method; type: physicochemical
Procedure, shortened: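 Compound at 200 μM final in 2% DMSO in simulated gastric fluid, shaken 24 h at room temperature; HPLC-photodiode array detection at 230 nm; duplicate means.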

[11] = Clearance in Sprague-Dawley rat at 5 mg/kg, iv; type: ADME, organism-based; set-up: dose 5 mg/kg, route intravenous; settings: in vivo; procedure, shortened: as §1
[12] = Oral bioavailability in Sprague-Dawley rat at 20 mg/kg; type: ADME, organism-based; settings: in vivo
[13] = test system: Vero; experiment: Cytotoxicity against african green monkey Vero cells; type: cell-based, Chlorocebus sabaeus; settings: Chlorocebus sabaeus, Vero; read-out: IC50
[14] = Permeability across basolateral to apical side in human Caco2 cells incubated for 1 hr at 37 degC by HPLC-MS/MS method; type: ADME, cell-based; settings: Caco-2
[15] = test system: Mycobacterium tuberculosis; experiment: Antitubercular activity against Mycobacterium tuberculosis H37Rv incubated at 37 degC for 14 days in presence of 40% human serum by microplate alamar blue assay; type: functional; settings: 336 h
Procedure, shortened: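 This is the MABA run in 7H9 broth containing 40% human serum. Compounds were 2-fold serially diluted, and wells were inoculated with H37Rv at 2 × 10⁵ CFU/mL. Incubation was at 37 °C for 14 days, then Alamar Blue was added. MIC was the lowest concentration preventing the blue-to-pink colour change.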

[16] = AUC (0 to infinity) in C57BL/6 mouse at 40 mg/kg, po; type: ADME, organism-based; set-up: dose 40 mg/kg, route oral, time infinity; settings: plasma
[17] = test system: Mycobacterium tuberculosis; experiment: Antitubercular activity against non-replicating Mycobacterium tuberculosis H37Rv incubated for 10 days by LORA method; type: functional; settings: 240 h
Procedure, shortened: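 H37Rv carrying pFCA-luxAB was adapted to low oxygen by gradual self-depletion in a sealed, slowly stirred flask. It was then exposed to compounds for 10 days under anaerobic conditions. Cultures recovered for 28 h in ambient oxygen before n-decanal substrate was added and luminescence read. MIC was the lowest concentration giving a 90% reduction in luminescence versus untreated controls.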

[18] = Elimination half life in Sprague-Dawley rat at 5 mg/kg, iv; type: ADME, organism-based; set-up: dose 5 mg/kg, route intravenous; settings: in vivo, read-out: beta t1/2 (converted); procedure, shortened: as §1
[19] = Cmax in C57BL/6 mouse at 40 mg/kg, po; type: ADME, organism-based; set-up: dose 40 mg/kg, route oral; settings: in vivo
Procedure, shortened: (§2)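 Female C57BL/6 mice, single 40 mg/kg oral gavage; three mice per time point; plasma at 30 min to 24 h, LC-MS; noncompartmental parameters reported as means.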

[20] = AUC (0 to infinity) in Sprague-Dawley rat at 5 mg/kg, iv; type: ADME, organism-based; set-up: time infinity, dose 5 mg/kg, route intravenous; settings: plasma
[21] = Tmax in C57BL/6 mouse at 40 mg/kg, po; type: ADME, organism-based; set-up: dose 40 mg/kg, route oral; settings: in vivo; procedure, shortened: as §2
[22] = Permeability across apical to basolateral side in human Caco2 cells incubated for 1 hr at 37 degC by HPLC-MS/MS method; type: ADME, cell-based; settings: Caco-2
Procedure, shortened: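 TC7 (Caco-2 subclone) monolayer; 10 μM compound in 1% DMSO in HBSS-MES pH 6.5 on apical donor side, basolateral receiver pH 7.4; shaken 1 h at 37 °C; receiver sampled, HPLC-MS/MS; duplicate means.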

[23] = Half life in Sprague-Dawley rat at 20 mg/kg, po; type: ADME, organism-based; set-up: dose 20 mg/kg, route oral; settings: in vivo
[24] = AUC (0 to infinity) in Sprague-Dawley rat at 20 mg/kg, po; type: ADME, organism-based; set-up: time infinity, dose 20 mg/kg, route oral; settings: plasma

Question: With O=C1c2cc(C(=O)N3CCCCC3)ccc2-n2c1nc1ccccc1c2=O as the compound, how does the efflux ratio at 1 h [1] read?
Answer: > 1

Question: And the solubility [2]?
Answer: 27.5 µM (≈ 9.88 µg/mL)

Question: And the remaining at 1 h, 1 µM [3]?
Answer: 105%

Question: What about the MIC [4] of the same compound?
Answer: 0.25 µg/mL (≈ 0.696 µM)

Question: What about the Cmax [5] of the same compound?
Answer: 30 ng/mL

Question: What about the Vd [6] of the same compound?
Answer: 6.21 L/kg

Question: What about the solubility [7] of the same compound?
Answer: 16.3 µM (≈ 5.86 µg/mL)

Question: And the Tmax [8]?
Answer: 1 h

Question: What about the fraction unbound at 8 h, 10 µM [9] of the same compound?
Answer: 0.011

Question: What about the solubility [10] of the same compound?
Answer: 10.2 µM (≈ 3.67 µg/mL)

Question: And the clearance [11]?
Answer: 81 mL/min/kg

Question: And the bioavailability [12]?
Answer: 3.16%

Question: And the IC50 [13]?
Answer: > 10 µg/mL

Question: What about the Papp B→A at 1 h [14] of the same compound?
Answer: 26 ×10⁻⁶ cm/s

Question: And the MIC [15]?
Answer: 2 µg/mL

Question: And the AUC(0-inf) [16]?
Answer: 1300 ng·h/mL

Question: What about the MIC90 [17] of the same compound?
Answer: > 10 µg/mL

Question: What about the half-life [18] of the same compound?
Answer: 0.88 h

Question: What about the Cmax [19] of the same compound?
Answer: 112 ng/mL

Question: What about the AUC(0-inf) [20] of the same compound?
Answer: 1070 ng·h/mL

Question: What about the Tmax [21] of the same compound?
Answer: 2 h

Question: What about the Papp A→B at 1 h [22] of the same compound?
Answer: 59.9 ×10⁻⁶ cm/s

Question: And the half-life [23]?
Answer: 7.34 h

Question: And the AUC(0-inf) [24]?
Answer: 140 ng·h/mL
